# Test system: Rattus norvegicus
# Test: Antihypertensive effect after 1 mg/kg (po) administration in conscious spontaneously hypertensive rat (over a time period of 0-210 minutes).
# Assay type: functional
# Method in brief: (§1)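 Male Okamoto-strain SHR (280-330 g, blood pressure >180 mmHg), conscious and unrestrained, given 1 mg/kg orally as a screening dose. Mean arterial pressure was recorded directly and continuously via an aortic catheter from 1 h before to 3.5 h after dosing. The effect is the mean of the maximum individual changes over 3.5 h; N ≥ 3.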
row,SMILES,Max fall in blood pressure [mmHg]
1,CC1(C)C=C(n2ccccc2=O)c2cc(C(=N)S)ccc2O1,23
2,COC(=O)c1ccc2c(c1)[C@@H](n1ccccc1=O)[C@H](O)C(C)(C)O2,49
3,CC1(C)C=C(N2CCCCS2(=O)=O)c2cc(C#N)ccc2O1,25
4,CC1(C)Oc2ccc(C#N)cc2[C@@H](n2cc(N)ccc2=O)[C@@H]1O,34
5,O=c1ccccn1C1=CC2(CCCCC2)Oc2ccc([N+](=O)[O-])cc21,22
6,CC1(C)C=C(n2cc([N+](=O)[O-])ccc2=O)c2cc(C#N)ccc2O1,27
7,CC1(C)C=C(n2ccccc2=O)c2cc(C=O)ccc2O1,35
8,CC1(C)Oc2ccc(C#N)cc2C(n2ccccc2=O)C1=O (centres undefined),20
9,CC1(C)C=C(n2ncccc2=O)c2cc(C#N)ccc2O1,23
10,CC1(C)Oc2ccc(-c3ccncc3)cc2C(N2CCCC2=O)[C@@H]1O (some centres undefined),20
11,CC1(C)Oc2ccc(C#N)cc2C(n2ccc(=O)nc2)[C@@H]1O (some centres undefined),18
12,CC1(C)Oc2ccc(C#N)cc2[C@H](n2ccccc2=O)[C@@H]1O,26
13,CC1(C)Oc2ccc(/N=C/c3ccc([N+](=O)[O-])cc3)cc2C(N2CCCC2=O)[C@@H]1O (some centres undefined),26
14,CC1(C)Oc2ccc(-c3ccncc3)cc2[C@@H](n2ccccc2=O)[C@@H]1O,24
15,CC(=O)OC1=C(n2ccccc2=O)c2cc(C#N)ccc2OC1(C)C,21
16,CC1(C)Oc2ccc(C#N)cc2C(n2cccnc2=O)[C@@H]1O (some centres undefined),20
17,CC1(C)Oc2ccc(/C=C/C#N)cc2[C@@H](n2ccccc2=O)[C@@H]1O,25

row,SMILES,Max fall in blood pressure [mmHg]
1,CC(=O)Nc1cccn([C@@H]2c3cc(C#N)ccc3OC(C)(C)[C@H]2O)c1=O,22
2,CC1(C)Oc2ccc(C#N)cc2[C@@H](n2cc([N+](=O)[O-])ccc2=O)[C@@H]1O,23
3,CC1(C)Oc2ccc(C(=N)S)cc2C(N2CCCC2=O)[C@@H]1O (some centres undefined),22
4,CC1(C)Oc2ccc(C#N)cc2[C@@H](n2cc(Cl)ccc2=O)[C@@H]1O,37
5,CC1(C)Oc2ccc(C#N)cc2C(n2cnccc2=O)[C@@H]1O (some centres undefined),19
6,CC1(C)Oc2ccc(C#N)cc2C(n2ncc3ccccc3c2=O)[C@@H]1O (some centres undefined),38
7,CC1(C)C=C(n2ccc(=O)cc2)c2cc(C#N)ccc2O1,48
8,CC(=O)c1ccc2c(c1)[C@@H](n1ccccc1=O)[C@H](O)C(C)(C)O2,38
9,CC1(C)Oc2ccc(C#N)cc2C(N2CCCCS2(=O)=O)[C@@H]1O (some centres undefined),30
10,CC1(C)C=C(n2cc(Cl)ccc2=O)c2cc(C#N)ccc2O1,23
11,N#Cc1ccc2c(c1)C(n1ccccc1=O)=CC1(CCCC1)O2,26
12,CC1(C)Oc2ccc(C#N)cc2C(n2ccc(=O)cc2)[C@@H]1O (some centres undefined),21
13,COC1=C(n2ccccc2=O)c2cc(C#N)ccc2OC1(C)C,22
14,CC1(C)Oc2ccc(C#N)cc2[C@@H](n2cccc(C(=O)O)c2=O)[C@@H]1O,24
15,CC1(C)Oc2ccc(C#N)cc2C(n2ccc3ccccc3c2=O)[C@@H]1O (some centres undefined),24
16,CC1(C)C=C(n2ccc(=O)[nH]c2=O)c2cc(C#N)ccc2O1,23
17,CCOC(=O)c1ccc(=O)n(C2c3cc(C#N)ccc3OC(C)(C)[C@H]2O)n1 (some centres undefined),24

# Test system: Rattus norvegicus
# Test: Antihypertensive effect after 1 mg/kg (po) administration in conscious spontaneously hypertensive rat (over a time period of 0-210 min).
# Assay type: functional, organism-based
# Set-up: dose 1 mg/kg
# Method in brief: as §1
row,SMILES,Max fall in blood pressure
1,CC1(C)Oc2ccc(-c3nn[nH]n3)cc2C(N2CCCC2=O)[C@@H]1O (some centres undefined),Not significant
2,CC1(C)Oc2ccc(C#N)cc2[C@@H](n2cc(C(=O)O)ccc2=O)[C@@H]1O,Not significant
3,CC1(C)Oc2ccc(-c3nc4ccccc4[nH]3)cc2C(N2CCCC2=O)[C@@H]1O (some centres undefined),Not significant
4,N#Cc1ccc2c(c1)[C@@H](n1ccccc1=O)[C@H](O)C1(CCCC1)O2,Not significant
5,CC1(C)Oc2ccc(-c3nc4cc[nH]cc-4n3)cc2C(N2CCCC2=O)[C@@H]1O (some centres undefined),Not significant
6,Cc1coc(-c2ccc3c(c2)C(N2CCCC2=O)[C@H](O)C(C)(C)O3)n1 (some centres undefined),Not significant
7,CC1(C)Oc2ccc([N+](=O)[O-])cc2[C@@H](N2CCCC2=N)[C@@H]1O,Not significant
8,Cc1csc(-c2ccc3c(c2)C(N2CCCC2=O)[C@H](O)C(C)(C)O3)n1 (some centres undefined),Not significant
9,CC1(C)C=C(n2ccc(OCc3ccccc3)cc2=O)c2cc(C#N)ccc2O1,Not significant
10,CC1(C)Oc2ccc(/C=C/c3ccc(C#N)cc3)cc2[C@@H](n2ccccc2=O)[C@@H]1O,Not significant
11,CC1(C)Oc2ccc(NC(=N)S)cc2C(N2CCCC2=O)[C@@H]1O (some centres undefined),Not significant
12,CC1(C)C=C(n2ccccc2=O)c2cc(C(N)=O)ccc2O1,Not significant
13,CC1(C)Oc2ccc(C#N)cc2[C@@H](n2cc(Br)cc(Br)c2=O)[C@@H]1O,Not significant
14,N#Cc1ccc2c(c1)[C@@H](n1ccccc1=O)[C@H](O)C1(CCCCC1)O2,Not significant
15,CC1(C)C=C(n2cc(Br)cc(Br)c2=O)c2cc(C#N)ccc2O1,Not significant
16,Cc1csc(Nc2ccc3c(c2)C(N2CCCC2=O)[C@H](O)C(C)(C)O3)n1 (some centres undefined),Not significant
17,CC1(C)Oc2ccc(C#N)cc2[C@@H](N2CCCCC2=N)[C@@H]1O,Not significant
18,O=c1ccccn1[C@@H]1c2cc([N+](=O)[O-])ccc2OC2(CCCC2)[C@H]1O,Not significant
19,CC1(C)Oc2ccc(C#N)cc2C(n2cc(Cl)c(=O)c(Cl)c2)[C@@H]1O (some centres undefined),Not significant
20,CC1(C)Oc2ccc(Br)cc2[C@@H](n2ccccc2=O)[C@@H]1O,Not significant
21,N#Cc1ccc2c(c1)C(n1ccccc1=O)=CC1(CCCCC1)O2,Not significant
22,CC(=O)Oc1cccn([C@@H]2c3cc(C#N)ccc3OC(C)(C)[C@H]2O)c1=O,Not significant
23,CC1(C)Oc2ccc(C=O)cc2[C@@H](n2ccccc2=O)[C@@H]1O,Not significant
24,O=c1ccccn1C1=CC2(CCCC2)Oc2ccc([N+](=O)[O-])cc21,Not significant
25,CC1(C)Oc2ccc(C#N)cc2[C@@H](N2CCC/C2=N\C(=O)c2ccncc2)[C@@H]1O,Not significant

row,SMILES,Max fall in blood pressure
1,COc1cccn([C@@H]2c3cc(C#N)ccc3OC(C)(C)[C@H]2O)c1=O,Not significant
2,CC1(C)C=C(n2cc(Cl)c(=O)c(Cl)c2)c2cc(C#N)ccc2O1,Not significant
3,O=c1ccccn1[C@@H]1c2cc([N+](=O)[O-])ccc2OC2(CCCCC2)[C@H]1O,Not significant
4,CCOC(=O)c1ccc2c(c1)[C@@H](n1ccccc1=O)[C@H](O)C(C)(C)O2,Not significant
5,CC(=O)Nc1ccc(=O)n(C2=CC(C)(C)Oc3ccc(C#N)cc32)c1,Not significant
6,CC1(C)CC(n2ccc(=O)cc2)c2cc(C#N)ccc2O1 (centres undefined),Not significant
7,CC1(C)Oc2ccc(/N=C/c3ccc(Cl)cc3Cl)cc2C(N2CCCC2=O)[C@@H]1O (some centres undefined),Not significant
8,CC1(C)Oc2ccc(C#N)cc2[C@@H](n2cccc(N)c2=O)[C@@H]1O,Not significant
9,CC1(C)Oc2ccc(-c3nc4ccc[nH]c-4n3)cc2C(N2CCCC2=O)[C@@H]1O (some centres undefined),Not significant
10,CC1(C)C=C(n2ccccc2=O)c2cc(-c3ccncc3)ccc2O1,Not significant
11,CC1(C)Oc2ccc(C3=NCCN3)cc2C(N2CCCC2=O)[C@@H]1O (some centres undefined),Not significant
12,COC(=O)c1ccc2c(c1)C(n1ccccc1=O)C(=O)C(C)(C)O2 (centres undefined),Not significant
13,CC1(C)Oc2ccc(C(N)=O)cc2[C@]2(n3ccccc3=O)O[C@H]12,Not significant
14,CC1(C)Oc2ccc(/N=C/c3ccc(C#N)cc3)cc2C(N2CCCC2=O)[C@@H]1O (some centres undefined),Not significant
15,CC1(C)Oc2ccc(C#N)cc2[C@@H](n2cccc([N+](=O)[O-])c2=O)[C@@H]1O,Not significant
16,CC1(C)C=C(n2cc(Cl)cc(Cl)c2=O)c2cc(C#N)ccc2O1,Not significant
17,CC(=O)Nc1ccc(=O)n([C@@H]2c3cc(C#N)ccc3OC(C)(C)[C@H]2O)c1,Not significant
18,CN(C)c1cccn([C@@H]2c3cc(C#N)ccc3OC(C)(C)[C@H]2O)c1=O,Not significant
19,CC1(C)Oc2ccc(C(=N)S)cc2[C@@H](n2ccccc2=O)[C@@H]1O,Not significant
20,CC1(C)Oc2ccc(C#N)cc2C(n2ccc(=O)[nH]c2=O)[C@@H]1O (some centres undefined),Not significant
21,CCOc1ccn([C@@H]2c3cc(C#N)ccc3OC(C)(C)[C@H]2O)c(=O)c1,Not significant
22,CC1(C)Oc2ccc(C#N)cc2C(N2CCC(=O)CC2)[C@@H]1O (some centres undefined),Not significant
23,CC1(C)Oc2ccc(C#N)cc2[C@@H](n2ccc(OCc3ccccc3)cc2=O)[C@@H]1O,Not significant
24,CC1(C)C=C(n2ccc3ccccc3c2=O)c2cc(C#N)ccc2O1,Not significant
25,CC1(C)Oc2ccc(C#N)cc2[C@@H](n2cc(Cl)cc(Cl)c2=O)[C@@H]1O,Not significant

# Source: ChEMBL document CHEMBL1125037, “Synthesis and antihypertensive activity of 4-(1,2-dihydro-2-oxo-1-pyridyl)-2H-1-benzopyrans and related compounds, new potassium channel activators” (1990)
